From ChEMBL document CHEMBL2093137, “WHO-TDR NTD Screening”
≈ marks a conversion by molar mass, not a printed value.

How the values were obtained:
[1] = WHO-TDR: Cytotoxicity; assay type: toxicity, cell-based; details: human, MRC5 cells
Plasmodium falciparum K1 = assay: WHO-TDR: Malaria; assay type: functional, organism-based, Homo sapiens; details: Erythrocyte
Outline: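 Previously published standard procedures, including a reference drug as positive control, were used to screen whole Plasmodium falciparum K1 parasites inside human red blood cells. IC50 is the measure of antiplasmodial potency. The compounds were a 10,000-member diverse Life Chemicals library.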

Trypanosoma cruzi = assay: WHO-TDR: Chagas disease; assay type: functional, organism-based, Homo sapiens; details: MRC5
Outline: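 Whole-organism screen of a 10,000-compound diverse library from Life Chemicals, filtered for drug-likeness and reactive groups, against intracellular amastigotes of Trypanosoma cruzi Tulahuen CL2 beta-galactosidase strain grown in MRC-5SV2 human lung fibroblast host cells. The assay followed previously published standard procedures, with a reference drug as positive control. Antiparasitic potency is reported as IC50.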

[2] = tested on: Trypanosoma brucei brucei; assay: WHO-TDR: Human African Trypanosomiasis (HAT); assay type: functional, organism-based; details: Squib-427
Outline: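 In this whole-organism screen, the target was the bloodstream form of Trypanosoma brucei, strain Squib 427. A diverse set of 10,000 compounds from Life Chemicals, previously filtered for drug-likeness and reactive groups, was assayed by standard published procedures using reference drugs as positive controls. Each value is an IC50 for antiparasitic potency.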

Leishmania infantum = assay: WHO-TDR: Leishmaniasis; assay type: functional, organism-based, Mus musculus; details: Macrophage
Outline: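 Intracellular amastigotes of Leishmania infantum MHOM/MA(BE)/67, hosted in murine peritoneal macrophages, were exposed to compounds from a 10,000-member diverse library supplied by Life Chemicals. The library had been filtered for drug-likeness and reactive groups. The reported IC50 expresses antiparasitic potency.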

Schistosoma mansoni = assay: WHO-TDR: Schistosomiasis; assay type: functional; parameters: concentration or dose not given beside the values
Outline: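 Larval and/or adult Schistosoma mansoni (Puerto Rican strain) were tested whole against 10,000 diverse compounds from Life Chemicals. The procedure was a previously published standard one, using a reference drug as positive control. Results are expressed as percent inhibition and IC50.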

Onchocerca lienalis = assay: (§1) WHO-TDR: Onchocerciasis; assay type: functional; parameters: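 at 12.5 µM on microfilariae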
Outline: (§2)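 Onchocerca ochengi or Onchocerca lienalis, animal pathogens used as surrogates for the human parasite, were screened as whole microfilariae against a 10,000-compound diverse library from Life Chemicals. The reported measures of activity are percent inhibition and IC50.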

Onchocerca ochengi = assay: as §1; assay type: functional; parameters: concentration or dose not given beside the values; outline: as §2;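 note: at 12.5 µM on microfilariae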
Brugia malayi = assay: WHO-TDR: Lymphatic Filariasis; assay type: functional; parameters: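 tested at 10 µM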
Outline: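 Percent inhibition and IC50 describe activity against Brugia malayi microfilariae in a whole-organism screen. The screen used previously published standard procedures with reference drugs as positive controls. Compounds came from a diverse Life Chemicals library of 10,000, filtered for drug-likeness and reactive groups.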

CCOC(=O)CNC(=O)CSc1nnc(NC(=O)c2ccccc2Cl)s1
IC50 [1]: 3.81 µg/mL (≈ 9.19 µM) | IC50 (Plasmodium falciparum K1): 0.848 µg/mL (≈ 2.04 µM) | IC50 (Trypanosoma cruzi): 4.41 µg/mL (≈ 10.6 µM) | IC50 [2]: 0.237 µg/mL (≈ 0.572 µM) | IC50 (Leishmania infantum): 4.16 µg/mL (≈ 10 µM) | % Inhibition (Schistosoma mansoni): 0% | % Inhibition (Onchocerca lienalis): 13.3%

CN(C)CCCN(C(=O)c1ccc(N(C)C)cc1)c1nc2ccc(F)cc2s1
IC50 [1]: 4.1 µg/mL (≈ 10.2 µM) | IC50 (Plasmodium falciparum K1): 0.324 µg/mL (≈ 0.809 µM) | IC50 (Trypanosoma cruzi): 4.49 µg/mL (≈ 11.2 µM) | IC50 [2]: 0.435 µg/mL (≈ 1.09 µM) | IC50 (Leishmania infantum): 4.24 µg/mL (≈ 10.6 µM) | % Inhibition (Schistosoma mansoni): 0% | % Inhibition (Onchocerca lienalis): 0%

O=C(Cc1ccc(Cl)cc1)Nc1cccc(-c2nc3cccnc3s2)c1
IC50 [1]: > 11.4 µg/mL | IC50 (Plasmodium falciparum K1): > 11.4 µg/mL | IC50 (Trypanosoma cruzi): > 11.4 µg/mL | IC50 [2]: > 11.4 µg/mL | IC50 (Leishmania infantum): 0.369 µg/mL (≈ 0.971 µM) | % Inhibition (Schistosoma mansoni): 58.3% | % Inhibition (Onchocerca lienalis): 66.7%

O=C(Nc1nc(-c2ccccn2)cs1)c1cc(Cl)sc1Cl
IC50 [1]: 3.89 µg/mL (≈ 10.9 µM) | IC50 (Plasmodium falciparum K1): > 10.7 µg/mL | IC50 (Trypanosoma cruzi): 0.069 µg/mL (≈ 0.194 µM) | IC50 [2]: 0.182 µg/mL (≈ 0.511 µM) | IC50 (Leishmania infantum): > 10.7 µg/mL | % Inhibition (Onchocerca lienalis): 80%

COc1cccc(NC(=O)CSc2nc(-c3ccccc3Cl)ns2)c1
IC50 [1]: > 11.8 µg/mL | IC50 (Plasmodium falciparum K1): 0.24 µg/mL (≈ 0.612 µM) | IC50 (Trypanosoma cruzi): > 11.8 µg/mL | IC50 [2]: > 11.8 µg/mL | IC50 (Leishmania infantum): > 11.8 µg/mL | % Inhibition (Onchocerca lienalis): 6.7%

O=c1ccc(-c2ccncc2)nn1CCCNS(=O)(=O)c1ccc2c(c1)CCCC2
IC50 [1]: > 12.7 µg/mL | IC50 (Plasmodium falciparum K1): > 12.7 µg/mL | IC50 (Trypanosoma cruzi): 4.77 µg/mL (≈ 11.2 µM) | IC50 [2]: > 12.7 µg/mL | IC50 (Leishmania infantum): > 12.7 µg/mL | % Inhibition (Schistosoma mansoni): 0% | % Inhibition (Onchocerca ochengi): 100% | % Inhibition (Brugia malayi): 0%

CCOc1ncccc1C(=O)N1CCN(c2ccc(-c3ccc(Cl)cc3)nn2)CC1
IC50 [1]: > 12.7 µg/mL | IC50 (Plasmodium falciparum K1): > 12.7 µg/mL | IC50 (Trypanosoma cruzi): 8.92 µg/mL (≈ 21 µM) | IC50 [2]: > 12.7 µg/mL | IC50 (Leishmania infantum): > 12.7 µg/mL | % Inhibition (Schistosoma mansoni): 100% | % Inhibition (Onchocerca ochengi): 0% | % Inhibition (Brugia malayi): 0%

O=S(=O)(CCCOc1ccc(F)cc1)NC1CCN(Cc2ccccc2)CC1
IC50 [1]: > 12.2 µg/mL | IC50 (Plasmodium falciparum K1): > 12.2 µg/mL | IC50 (Trypanosoma cruzi): > 12.2 µg/mL | IC50 [2]: 3.86 µg/mL (≈ 9.49 µM) | IC50 (Leishmania infantum): > 12.2 µg/mL | % Inhibition (Schistosoma mansoni): 50% | % Inhibition (Onchocerca ochengi): 100% | % Inhibition (Brugia malayi): 0%

Cc1ccc(C)c2sc(N(CCCn3ccnc3)C(=O)c3ccco3)nc12
IC50 [1]: 3.53 µg/mL (≈ 9.28 µM) | IC50 (Plasmodium falciparum K1): 0.45 µg/mL (≈ 1.18 µM) | IC50 (Trypanosoma cruzi): 1.49 µg/mL (≈ 3.92 µM) | IC50 [2]: 3.86 µg/mL (≈ 10.2 µM) | IC50 (Leishmania infantum): > 12.5 µg/mL | % Inhibition (Schistosoma mansoni): 0% | % Inhibition (Onchocerca ochengi): 100% | % Inhibition (Brugia malayi): 0%

Cn1nccc1C(=O)Nc1sc(-c2ccccc2)cc1C(N)=O
IC50 [1]: 8.31 µg/mL (≈ 25.4 µM) | IC50 (Plasmodium falciparum K1): > 9.79 µg/mL | IC50 (Trypanosoma cruzi): 6.26 µg/mL (≈ 19.2 µM) | IC50 [2]: 3.17 µg/mL (≈ 9.71 µM) | IC50 (Leishmania infantum): 3.17 µg/mL (≈ 9.71 µM) | % Inhibition (Schistosoma mansoni): 100% | % Inhibition (Onchocerca ochengi): 0% | % Inhibition (Brugia malayi): 0%

O=C(Nc1ccc(F)cc1)Nc1cccc(-c2ccc(N3CCCC3)nn2)c1
IC50 [1]: > 11.3 µg/mL | IC50 (Plasmodium falciparum K1): > 11.3 µg/mL | IC50 (Trypanosoma cruzi): > 11.3 µg/mL | IC50 [2]: > 11.3 µg/mL | IC50 (Leishmania infantum): > 11.3 µg/mL | % Inhibition (Schistosoma mansoni): 0% | % Inhibition (Onchocerca ochengi): 100% | % Inhibition (Brugia malayi): 0%

CCc1nnc(NS(=O)(=O)c2ccc(NC(=O)c3ccc(S(=O)(=O)N4CCCCC4C)cc3)cc2)s1 (configuration not stated)
IC50 [1]: > 16.5 µg/mL | IC50 (Plasmodium falciparum K1): 13.4 µg/mL (≈ 24.4 µM) | IC50 (Trypanosoma cruzi): > 16.5 µg/mL | IC50 [2]: 5.34 µg/mL (≈ 9.71 µM) | IC50 (Leishmania infantum): > 16.5 µg/mL | % Inhibition (Schistosoma mansoni): 0% | % Inhibition (Onchocerca ochengi): 100% | % Inhibition (Brugia malayi): 0%

CCn1ccnc1N1CCN(CC(=O)NC2CCCCC2)CC1
IC50 [1]: > 11.8 µg/mL | IC50 (Plasmodium falciparum K1): > 11.8 µg/mL | IC50 (Trypanosoma cruzi): > 11.8 µg/mL | IC50 [2]: > 11.8 µg/mL | IC50 (Leishmania infantum): 0.381 µg/mL (≈ 1.19 µM) | % Inhibition (Schistosoma mansoni): 0% | % Inhibition (Onchocerca ochengi): 0% | % Inhibition (Brugia malayi): 0%

Cc1cccc(Nc2ccc(NCCNS(=O)(=O)c3ccc(F)cc3)nn2)n1
IC50 [1]: > 12.1 µg/mL | IC50 (Plasmodium falciparum K1): 0.582 µg/mL (≈ 1.45 µM) | IC50 (Trypanosoma cruzi): > 12.1 µg/mL | IC50 [2]: 4.06 µg/mL (≈ 10.1 µM) | IC50 (Leishmania infantum): > 12.1 µg/mL | % Inhibition (Schistosoma mansoni): 0% | % Inhibition (Onchocerca ochengi): 100% | % Inhibition (Brugia malayi): 50%

COc1cccc(NC(=O)N2CCN(c3ccc(Nc4cc(C)ccn4)nn3)CC2)c1
IC50 [1]: > 12.6 µg/mL | IC50 (Plasmodium falciparum K1): 9.16 µg/mL (≈ 21.8 µM) | IC50 (Trypanosoma cruzi): > 12.6 µg/mL | IC50 [2]: 5.21 µg/mL (≈ 12.4 µM) | IC50 (Leishmania infantum): > 12.6 µg/mL | % Inhibition (Schistosoma mansoni): 0% | % Inhibition (Onchocerca ochengi): 100% | % Inhibition (Brugia malayi): 0%

CC(C)(C)C(=O)N1CCN(c2ccc(-c3ccncc3)nn2)CC1
IC50 [1]: > 9.76 µg/mL | IC50 (Plasmodium falciparum K1): > 9.76 µg/mL | IC50 (Trypanosoma cruzi): > 9.76 µg/mL | IC50 [2]: > 9.76 µg/mL | IC50 (Leishmania infantum): > 9.76 µg/mL | % Inhibition (Schistosoma mansoni): 100% | % Inhibition (Onchocerca ochengi): 0% | % Inhibition (Brugia malayi): 33.33%

Cc1cc(C(=O)Nc2nnc(-c3ccc(Br)s3)o2)nn1C
IC50 [1]: 3.2 µg/mL (≈ 8.68 µM) | IC50 (Plasmodium falciparum K1): > 11 µg/mL | IC50 (Trypanosoma cruzi): > 11 µg/mL | IC50 [2]: > 11 µg/mL | IC50 (Leishmania infantum): > 11 µg/mL | % Inhibition (Schistosoma mansoni): 8.3% | % Inhibition (Onchocerca ochengi): 100% | % Inhibition (Brugia malayi): 0%

CS(=O)(=O)N1CCCC1C(=O)Nc1nc(-c2ccc(Cl)s2)cs1 (configuration not stated)
IC50 [1]: > 11.8 µg/mL | IC50 (Plasmodium falciparum K1): 3.6 µg/mL (≈ 9.18 µM) | IC50 (Trypanosoma cruzi): > 11.8 µg/mL | IC50 [2]: > 11.8 µg/mL | IC50 (Leishmania infantum): > 11.8 µg/mL | % Inhibition (Schistosoma mansoni): 0% | % Inhibition (Onchocerca ochengi): 100% | % Inhibition (Brugia malayi): 0%

O=C(Cc1csc(NC(=O)c2ccc(=O)[nH]c2)n1)NCc1cccs1
IC50 [1]: > 11.2 µg/mL | IC50 (Plasmodium falciparum K1): > 11.2 µg/mL | IC50 (Trypanosoma cruzi): > 11.2 µg/mL | IC50 [2]: > 11.2 µg/mL | IC50 (Leishmania infantum): > 11.2 µg/mL | % Inhibition (Schistosoma mansoni): 100% | % Inhibition (Onchocerca ochengi): 0% | % Inhibition (Brugia malayi): 20%

CN(C)C(CNS(=O)(=O)c1ccc(Cl)s1)c1ccc(F)cc1 (configuration not stated)
IC50 [1]: > 10.9 µg/mL | IC50 (Plasmodium falciparum K1): > 10.9 µg/mL | IC50 (Trypanosoma cruzi): > 10.9 µg/mL | IC50 [2]: 3.44 µg/mL (≈ 9.49 µM) | IC50 (Leishmania infantum): > 10.9 µg/mL | % Inhibition (Schistosoma mansoni): 0% | % Inhibition (Onchocerca ochengi): 100% | % Inhibition (Brugia malayi): 0%

O=C(Nc1nc(-c2ccc3c(c2)OCCO3)cs1)C1CCN(S(=O)(=O)c2ccc(Cl)cc2)CC1
IC50 [1]: 2.74 µg/mL (≈ 5.28 µM) | IC50 (Plasmodium falciparum K1): 8.56 µg/mL (≈ 16.5 µM) | IC50 (Trypanosoma cruzi): 0.697 µg/mL (≈ 1.34 µM) | IC50 [2]: 0.586 µg/mL (≈ 1.13 µM) | IC50 (Leishmania infantum): > 15.6 µg/mL | % Inhibition (Schistosoma mansoni): 0% | % Inhibition (Onchocerca ochengi): 50% | % Inhibition (Brugia malayi): 0%

Cc1cc(-c2nnc(NC(=O)CSc3ccc(F)cc3)o2)nn1C
IC50 [1]: > 10.4 µg/mL | IC50 (Plasmodium falciparum K1): > 10.4 µg/mL | IC50 (Trypanosoma cruzi): > 10.4 µg/mL | IC50 [2]: > 10.4 µg/mL | IC50 (Leishmania infantum): 0.337 µg/mL (≈ 0.97 µM) | % Inhibition (Schistosoma mansoni): 0% | % Inhibition (Onchocerca ochengi): 0% | % Inhibition (Brugia malayi): 33.33%

O=C(CCCn1nc(-c2ccc(F)cc2)ccc1=O)Nc1ccc(C(F)(F)F)cc1
IC50 [1]: > 12.6 µg/mL | IC50 (Plasmodium falciparum K1): > 12.6 µg/mL | IC50 (Trypanosoma cruzi): > 12.6 µg/mL | IC50 [2]: > 12.6 µg/mL | IC50 (Leishmania infantum): > 12.6 µg/mL | % Inhibition (Schistosoma mansoni): 0% | % Inhibition (Onchocerca ochengi): 100% | % Inhibition (Brugia malayi): 0%
